# Measured values from ChEMBL document CHEMBL5712907, “Inhibition of super enhancer downregulates the expression of KLF5 in basal-like breast cancers” (Int J Biol Sci, 2018).
# The source made the active and inactive calls. The calls are words filed in the database; no cut-off is given here.
# Key:
# HCC1806 [1] = test: Potency index, ratio of test compound to (S)-tert-butyl 2-(4-(4-chlorophenyl)-2,3,9-trimethyl-6H-thieno[3,2-f] [1,2,4]triazolo[4,3-a] [1,4]diazepin-6-yl)acetate for effect on human HCC1806 cells assessed as reduction in c-MYC level at 0.1 to 3 uM for 24 hrs; type: functional; details: dose 0.1-3 µM
# HCC1937 [2] = test: Inhibition of cell growth in human HCC1937 cells infected with pCDH-3 Flag tagged KLF5 assessed as ectopic KLF5 expression at 0.01 to 10000 nM for 72 hrs by SRB assay; type: functional, cell-based; details: dose 0.01-10000 nM
# In short: (§1)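 Cells infected with pCDH-3×Flag-KLF5 lentivirus, or vector control lentivirus, were plated and treated for 72 h. Inhibition rate measured by SRB assay. Experimental triplicates, SD shown.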
# HCC1806 [3] = test: Inhibition of cell growth in human HCC1806 cells infected with pCDH-3 Flag tagged KLF5 assessed as ectopic KLF5 expression at 0.01 to 10000 nM for 72 hrs by SRB assay; type: functional, cell-based; details: dose 0.01-10000 nM; in short: as §1
# HCC1937 [4] = test: Potency index, ratio of test compound to (S)-tert-butyl 2-(4-(4-chlorophenyl)-2,3,9-trimethyl-6H-thieno[3,2-f] [1,2,4]triazolo[4,3-a] [1,4]diazepin-6-yl)acetate for effect on human HCC1937 cells assessed as reduction in KLF5 level at 0.1 to 3 uM for 24 hrs; type: functional; details: dose 0.1-3 µM
# HCC1937 [5] = test: Inhibition of DNA synthesis in human HCC1937 cell at 0.1 to 0.3 uM measured for 24 hrs by Edu incorporation assay; type: functional, cell-based; details: dose 0.1-0.3 µM
# In short: (§2)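 After 24 h treatment at different concentrations, cells were EdU-labelled with the Click-iT imaging kit, fixed and DNA-stained. Fluorescence micrographs were taken and five random fields counted per sample. Result given as % EdU-positive (EdU-positive/total cells). Experimental triplicates, SD shown.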
# HCC1806 [6] = test: Cytotoxicity against human HCC1806 cells assessed as reduction in cell viability at 10 to 10000 nM for 72 hrs by SRB assay; type: functional, cell-based; details: dose 10-10000 nM
# In short: (§3)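 HCC1806 or HCC1937 cells grown in RPMI-1640 with 10 % FBS at 37 °C, 5 % CO2, then exposed to graded compound concentrations for 72 h. Viability read by sulforhodamine B staining, absorbance at 560 nm. Experimental triplicates, SD shown.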
# HCC1806 [7] = test: Potency index, ratio of test compound to (S)-tert-butyl 2-(4-(4-chlorophenyl)-2,3,9-trimethyl-6H-thieno[3,2-f] [1,2,4]triazolo[4,3-a] [1,4]diazepin-6-yl)acetate for effect on human HCC1806 cells assessed as reduction in KLF5 level at 0.1 to 3 uM for 24 hrs; type: functional; details: dose 0.1-3 µM
# HCC1937 [8] = test: Induction of cell cycle arrest in human HCC1937 cells assessed as increase in accumulation of cells at G1 phase at 0.3 uM for 24 hrs by flow cytometric analysis; type: functional, cell-based
# In short: (§4)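 Seeded cells were cultured overnight, then treated with compound for 24 h. Fixed in 70 % ethanol, treated with 40 µg/ml RNase A and stained with 10 µg/ml propidium iodide. Analysed by flow cytometry for G1, S and G2/M fractions. Experimental triplicates, SD shown.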
# HCC1806 [9] = test: Inhibition of DNA synthesis in human HCC1806 cell at 0.1 to 0.3 uM measured for 24 hrs by Edu incorporation assay; type: functional, cell-based; details: dose 0.1-0.3 µM; in short: as §2
# HCC1806 [10] = test: Induction of cell cycle arrest in human HCC1806 cells assessed as increase in accumulation of cells at G1 phase at 0.3 uM for 24 hrs by flow cytometric analysis; type: functional, cell-based; in short: as §4
# HCC1937 [11] = test: Potency index, ratio of test compound to (S)-tert-butyl 2-(4-(4-chlorophenyl)-2,3,9-trimethyl-6H-thieno[3,2-f] [1,2,4]triazolo[4,3-a] [1,4]diazepin-6-yl)acetate for effect on human HCC1937 cells assessed as reduction in c-MYC level at 0.1 to 3 uM for 24 hrs; type: functional; details: dose 0.1-3 µM
# HCC1937 [12] = test: Induction of cell cycle arrest in human HCC1937 cells assessed as increase in accumulation of cells at G1 phase at 0.1 to 0.3 uM for 24 hrs by flow cytometric analysis; type: functional, cell-based; details: dose 0.1-0.3 µM; in short: as §4
# HCC1806 [13] = test: Induction of cell cycle arrest in human HCC1806 cells assessed as increase in accumulation of cells at G1 phase at 0.1 to 0.3 uM for 24 hrs by flow cytometric analysis; type: functional, cell-based; details: dose 0.1-0.3 µM; in short: as §4
# HCC1937 [14] = test: Cytotoxicity against human HCC1937 cells assessed as reduction in cell viability at 10 to 10000 nM for 72 hrs by SRB assay; type: functional, cell-based; details: dose 10-10000 nM; in short: as §3
# HCC1806 [15] = test: Downregulation of KLF5 in human HCC1806 cells treated at 1 uM by immunoblotting analysis; type: functional, cell-based; details: time 12-72 hrs, TDE = time-dependent effect
# In short: (§5)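 Time course: HCC1806 or HCC1937 cells exposed to 1 μM for the indicated times, pellets collected at each time point and lysed with protease inhibitors; equal protein immunoblotted after SDS-PAGE/PVDF transfer for KLF5, GAPDH loading control, ECL detection.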
# HCC1806 [16] = test: Induction of cell cycle arrest in human HCC1806 cells assessed as decrease in accumulation of cells at S phase at 0.3 to 1 uM for 24 hrs by flow cytometric analysis; type: functional, cell-based; details: dose 0.3-1 µM
# In short: (§6)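 HCC1806 or HCC1937 cells seeded, cultured overnight, treated 24 h; fixed in 70% ethanol, RNase A 40 µg/ml, propidium iodide 10 µg/ml; flow cytometry with G1, S and G2/M percentages; experimental triplicates, SD.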
# HCC1806 [17] = test: Inhibition of cell growth in human HCC1806 cells infected with pCDH-3 Flag tagged KLF5 assessed as ectopic KLF5 expression at 100 to 10000 nM for 72 hrs by SRB assay; type: functional, cell-based; details: dose 100-10000 nM
# In short: (§7)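 HCC1806 or HCC1937 cells infected with pCDH-3×Flag-KLF5 or empty pCDH vector lentivirus, plated in 96-well format and treated 72 h; inhibition rate by sulforhodamine B staining read at 560 nm; experimental triplicates, SD.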
# HCC1937 [18] = test: Downregulation of FGFBP in human HCC1937 cells treated at 1 to 3 uM for 24 hrs by immunoblotting analysis; type: functional, cell-based; details: dose 1-3 µM
# In short: (§8)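 HCC1806 or HCC1937 cells (RPMI-1640, 10% FBS, 37 °C, 5% CO2) treated 24 h; lysed with protease inhibitors, protein assayed, equal amounts run on SDS-PAGE, blotted to PVDF, blocked in 5% milk/PBS-0.2% Tween-20, probed for KLF5, FGFBP, p21, c-MYC and GAPDH loading control; HRP secondary, ECL detection.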
# HCC1806 [19] = test: Downregulation of FGFBP in human HCC1806 cells treated at 1 to 3 uM for 24 hrs by immunoblotting analysis; type: functional, cell-based; details: dose 1-3 µM; in short: as §8
# HCC1937 [20] = test: Induction of cell cycle arrest in human HCC1937 cells assessed as decrease in accumulation of cells at S phase at 0.3 to 1 uM for 24 hrs by flow cytometric analysis; type: functional, cell-based; details: dose 0.3-1 µM; in short: as §6
# HCC1806 [21] = test: Upregulation of p21 in human HCC1806 cells treated at 1 to 3 uM for 24 hrs by immunoblotting analysis; type: functional, cell-based; details: dose 1-3 µM; in short: as §8
# HCC1806 [22] = test: Induction of cell cycle arrest in human HCC1806 cells assessed as increase in accumulation of cells at G1 phase at 0.3 to 1 uM for 24 hrs by flow cytometric analysis; type: functional, cell-based; details: dose 0.3-1 µM; in short: as §6
# HCC1937 [23] = test: Induction of cell cycle arrest in human HCC1937 cells assessed as increase in accumulation of cells at G1 phase at 0.3 to 1 uM for 24 hrs by flow cytometric analysis; type: functional, cell-based; details: dose 0.3-1 µM; in short: as §6
# HCC1937 [24] = test: Inhibition of cell growth in human HCC1937 cells infected with pCDH-3 Flag tagged KLF5 assessed as ectopic KLF5 expression at 100 to 10000 nM for 72 hrs by SRB assay; type: functional, cell-based; details: dose 100-10000 nM; in short: as §7
# HCC1937 [25] = test: Downregulation of KLF5 in human HCC1937 cells treated at 1 uM by immunoblotting analysis; type: functional, cell-based; details: time 12-72 hrs, TDE = time-dependent effect; in short: as §5
# HCC1937 [26] = test: Upregulation of p21 in human HCC1937 cells treated at 1 to 3 uM for 24 hrs by immunoblotting analysis; type: functional, cell-based; details: dose 1-3 µM; in short: as §8
# HCC1806 [27] = test: Effect on human HCC1806 cells assessed as reduction in KLF5 mRNA at 1 uM for 12 to 24 hrs by qPCR analysis; type: functional, cell-based; details: time 12-24 hrs
# In short: (§9)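 HCC1806 or HCC1937 cells treated with 1 μM for 12 h or 24 h; KLF5 mRNA quantified by qPCR; experimental triplicates, SD, t-test.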
# HCC1937 [28] = test: Effect on human HCC1937 cells assessed as reduction in KLF5 mRNA at 1 uM for 12 to 24 hrs by qPCR analysis; type: functional, cell-based; details: time 12-24 hrs; in short: as §9
# HCC1937 [29] = test: Effect on KLF5 suppression in human HCC1937 cells at 50 to 200 nM for 24 hrs by immunoblotting analysis; type: functional, cell-based; details: dose 50-200 nM
# In short: (§10)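 Cells in RPMI-1640/10 % FBS treated with compound for 24 h, lysed with protease inhibitor cocktail, and protein quantified. Equal protein run on SDS-PAGE and blotted to PVDF. Blocked in 5 % milk in PBS-0.2 % Tween-20, probed for KLF5, c-MYC and FGF2, with GAPDH as loading control. HRP secondary antibody, ECL detection.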
# HCC1937 [30] = test: Effect on FGFPB suppression in human HCC1937 cells at 50 to 200 nM for 24 hrs by immunoblotting analysis; type: functional, cell-based; details: dose 50-200 nM
# HCC1806 [31] = test: Effect on c-MYC suppression in human HCC1806 cells at 50 to 200 nM for 24 hrs by immunoblotting analysis; type: functional, cell-based; details: dose 50-200 nM; in short: as §10
# HCC1937 [32] = test: Effect on c-MYC suppression in human HCC1937 cells at 50 to 200 nM for 24 hrs by immunoblotting analysis; type: functional, cell-based; details: dose 50-200 nM; in short: as §10
# HCC1806 [33] = test: Effect on KLF5 suppression in human HCC1806 cells at 50 to 200 nM for 24 hrs by immunoblotting analysis; type: functional, cell-based; details: dose 50-200 nM; in short: as §10
# HCC1806 [34] = test: Effect on FGFPB suppression in human HCC1806 cells at 50 to 200 nM for 24 hrs by immunoblotting analysis; type: functional, cell-based; details: dose 50-200 nM
compound,measurement,setting,value
Cc1nnn(C)c1-c1cnc2c3c4cnn(C)c4ccc3n([C@H](c3ccccc3)C3CCOCC3)c2c1,Ratio,HCC1806 [1],~10
same,inhibition,HCC1937 [2],Active
same,inhibition,HCC1806 [3],Active
same,Ratio,HCC1937 [4],~10
same,inhibition,HCC1937 [5],Active
same,Activity,HCC1806 [6],Active
same,Ratio,HCC1806 [7],~10
same,Activity,HCC1937 [8],Active
same,inhibition,HCC1806 [9],Active
same,Activity,HCC1806 [10],Active
same,Ratio,HCC1937 [11],~10
same,Activity,HCC1937 [12],Active
same,Activity,HCC1806 [13],Active
same,Activity,HCC1937 [14],Active
Cc1sc2c(c1C)C(c1ccc(Cl)cc1)=N[C@@H](CC(=O)OC(C)(C)C)c1nnc(C)n1-2,Activity,HCC1806 [15],Tde
same,Activity,HCC1806 [16],Active
same,inhibition,HCC1806 [17],Active
same,Activity,HCC1937 [18],Active
same,Activity,HCC1806 [19],Active
same,Activity,HCC1937 [20],Active
same,Activity,HCC1806 [21],Active
same,Activity,HCC1806 [22],Active
same,Activity,HCC1937 [23],Active
same,inhibition,HCC1937 [24],Active
same,Activity,HCC1937 [25],Tde
same,Activity,HCC1937 [26],Active
same,Activity,HCC1806 [27],Active
same,Activity,HCC1937 [28],Active
CN(C)C/C=C/C(=O)Nc1ccc(C(=O)Nc2cccc(Nc3ncc(Cl)c(-c4c[nH]c5ccccc45)n3)c2)cc1,Activity,HCC1937 [29],Active
same,Activity,HCC1937 [30],Active
same,Activity,HCC1806 [6],Active
same,Activity,HCC1806 [31],Active
same,Activity,HCC1937 [32],Active
same,Activity,HCC1806 [33],Active
same,Activity,HCC1806 [34],Active
same,Activity,HCC1937 [14],Active
